Measurements collected from several papers.
Each line is one published result; the experiments were not run side by side.

`COc1ccc2c(c1)CN(C(=O)CCN1CCC(Cc3ccccc3)CC1)CC[S@@+]2[O-]` gave a clearance of 203 mL/min (male human, plasma; intravenous, 0.05 mg/kg, healthy volunteers).
With `Nc1ccn([C@@H]2O[C@H](CO)[C@@H](O)C2(F)F)c(=O)n1` the viability was 68.6% (MCF7; cell growth or viability, MTT; 0.625 µg/mL, 48 h).
`C[C@H]1[C@@H](C(=O)NCc2nc(-c3ccc(C#N)cc3)cs2)CCCN1C(=O)[C@H]1CCO1` gave a microsomal CLint of 45 µL/min/mg (metabolic stability; male Sprague-Dawley rat, liver microsomes; 0.5 µM).
With `CC(C)C(=O)OC[C@H]1O[C@@H](n2ccc(NO)nc2=O)[C@H](O)[C@@H]1O` the CC50 was 50.1 µM (HEp-2; cell growth or viability, CCK-8; 5 days).
The microsomal CLint of `NCCOCC(=O)N1CCC[C@H](C(=O)NCc2nc(-c3ccc(C(F)(F)F)cc3)cs2)C1` is reported as less than 3 µL/min/mg (metabolic stability; male Sprague-Dawley rat, liver microsomes; 0.5 µM).
With `N#C[C@@]1(c2ccc3c(N)ncnn23)O[C@H](COC(=O)c2ccccc2)[C@@H](O)[C@H]1O` the CC50 was 79.2 µM (HEp-2; cell growth or viability, CCK-8; 5 days).
With `O=C(Nc1ccc(S(=O)(=O)O)c2ccccc12)c1ccc(=O)oc1` the CC50 was greater than 12.5 µM (TZM-bl; cell growth or viability, resazurin).
`CC[C@@H](C)[C@@H](N)C(=O)OC[C@H]1O[C@@](C#N)(c2ccc3c(N)ncnn23)[C@H](O)[C@@H]1O` gave a CC50 of greater than 100 µM (HEp-2; cell growth or viability, CCK-8; 5 days).
With `COCC(=O)N1CCC[C@H](C(=O)NCc2nc(-c3ccc(C#N)cc3)cs2)C1` the microsomal CLint was 10 µL/min/mg (metabolic stability; human, liver microsomes; 0.5 µM).
The CC50 of `CC(C)[C@@H](N)C(=O)OC[C@H]1O[C@@](C#N)(c2ccc3c(N)ncnn23)[C@H](O)[C@@H]1O` is reported as greater than 100 µM (HEp-2; cell growth or viability, CCK-8; 5 days).
`Cc1ncsc1-c1ccc(CNC(=O)[C@@H]2C[C@@H](O)CN2C(=O)[C@@H](NC(=O)COCCOCCn2cc(COc3ccc(-c4nc5cc(-c6ccccc6)ccn5c4Nc4ccc(C(=O)O)cc4)cc3)nn2)C(C)(C)C)cc1` has a CC50 of 74 µM (MCF7; cell growth or viability; 72 h).
`C[C@H]1[C@@H](C(=O)NCc2nc(-c3ccc(C#N)cc3)cs2)CCCN1C(=O)[C@H]1CCC(=O)O1` has a microsomal CLint of 24 µL/min/mg (metabolic stability; male Sprague-Dawley rat, liver microsomes; 0.5 µM).
